Calls of active or inactive are those of the source. The calls are words filed in the database; no cut-off is given here.
How the values were obtained:
Rattus norvegicus [1] = assay: Antihypertensive activity in L-NAME-induced Wistar rat assessed as decrease in blood cholesterol level at 28 mg/kg/day, po for last 4 weeks measured after 8 weeks; format: functional
How it was run: (§1)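 Two-month-old male Wistar rats given L-NAME in drinking water (20 mg/kg/day) for 8 weeks. From week 4, treatment is given daily in drinking water during 12.00–18.00 h, at the dose stated in the line. Ten rats per group. Sacrificed under halothane between 9.00 and 10.00 h. Serum is measured on an automatic analyzer. Mean ± SEM, nonparametric statistics.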

Rattus norvegicus [2] = assay: Antihypertensive activity in L-NAME-induced Wistar rat assessed as decrease in blood protein level at 28 mg/kg/day, po for last 4 weeks measured after 8 weeks; format: functional; how it was run: as §1
Rattus norvegicus [3] = assay: Antihypertensive activity in L-NAME-induced Wistar rat assessed as decrease in blood creatinine level at 28 mg/kg/day, po for last 4 weeks measured after 8 weeks; format: functional; how it was run: as §1
Rattus norvegicus [4] = assay: Plasma concentration in po dosed Wistar rat assessed as EXP-3174 level after 4 weeks; format: ADME, organism-based; details: in vivo, 672 h
How it was run: (§2)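 Separate groups of Wistar rats dosed in drinking water for 4 weeks (n = 4-6 per group), then sacrificed and plasma analyzed by HPLC-MS/MS (triple quadrupole, electrospray), isocratic MeOH/water with 0.1% formic acid, 40 °C. Two plasma samples per animal; mean ± SEM.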

Rattus norvegicus [5] = assay: Antihypertensive activity in L-NAME-induced Wistar rat assessed as decrease in blood LDH level at 28 mg/kg/day, po for last 4 weeks measured after 8 weeks; format: functional; how it was run: as §1
Rattus norvegicus [6] = assay: Antihypertensive activity in Wistar rat assessed as normalization of L-NAME-induced heart weight at 20 mg/kg/day, po for 4 weeks in presence of L-NAME; format: functional, organism-based; details: 28 mg/kg, in the assay text read “28 mg/kg/day” for “20 mg/kg/day”
How it was run: (§3)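 L-NAME (20 mg/kg/day, drinking water, 8 weeks) hypertensive two-month-old male Wistar rats; treatments in drinking water daily for the last 4 weeks. Systolic pressure by tail-cuff in conscious animals. At sacrifice heart weighed (corrected to body weight); aortic rings from descending thoracic aorta, formaldehyde-flushed, media thickness by planimetry. Mean ± SEM of 10 rats.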

Rattus norvegicus [7] = assay: Antihypertensive activity in Wistar rat assessed as normalization of L-NAME-induced collagen 1 level in vessel walls at 28 mg/kg/day, po for 4 weeks in presence of losartan; format: functional, organism-based
How it was run: (§4)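 Male Wistar rats on L-NAME in drinking water (20 mg/kg/day) for 8 weeks, treatments in drinking water for the last 4 weeks. Thoracic aorta lysates run on SDS-PAGE and Western blotted for collagen type I, fibronectin or HNE-lysine, with β-tubulin as loading control; ECL detection, densitometry. Expressed as percent of basal; mean ± SEM of 10 experiments.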

Rattus norvegicus [8] = assay: Antihypertensive activity in L-NAME-induced Wistar rat assessed as decrease in blood urea level at 28 mg/kg/day, po for last 4 weeks measured after 8 weeks; format: functional; how it was run: as §1
Rattus norvegicus [9] = assay: Antihypertensive activity in Wistar rat assessed as normalization of L-NAME-induced fibronectin content in vessel walls at 28 mg/kg/day, po for 4 weeks in presence of losartan; format: functional, organism-based; how it was run: as §4
Rattus norvegicus [10] = assay: Antihypertensive activity in Wistar rat assessed as normalization of L-NAME-induced systolic blood pressure at 28 mg/kg/day, po for 4 weeks; format: functional, organism-based; details: Artery; how it was run: as §3
Rattus norvegicus [11] = assay: Antihypertensive activity in L-NAME-induced Wistar rat assessed as decrease in blood triglyceride level at 28 mg/kg/day, po for last 4 weeks measured after 8 weeks; format: functional; how it was run: as §1
Rattus norvegicus [12] = assay: Antihypertensive activity in L-NAME-induced Wistar rat assessed as decrease in blood […] level at 28 mg/kg/day, po for last 4 weeks measured after 8 weeks; format: functional; how it was run: as §1
Rattus norvegicus [13] = assay: Antihypertensive activity in L-NAME-induced Wistar rat assessed as decrease in blood ALT level at 28 mg/kg/day, po for last 4 weeks measured after 8 weeks; format: functional; how it was run: as §1
Rattus norvegicus [14] = assay: Antihypertensive activity in L-NAME-induced Wistar rat assessed as decrease in blood glucose level at 28 mg/kg/day, po for last 4 weeks measured after 8 weeks; format: functional; how it was run: as §1
Rattus norvegicus [15] = assay: Plasma concentration in po dosed Wistar rat assessed as 3-(3,4-Dihydroxy-phenyl)propionic Acid 2-butyl-5-chloro-3-[2'-(2H-tetrazol-5-yl)-biphenyl-4-ylmethyl]-3H-imidazol-4-ylmethylester level after 4 weeks; format: ADME, organism-based; details: in vivo, 672 h; how it was run: as §2
[16] = Solubility in water assessed as nonhydrolzed drug level after 2 days; format: physicochemical; details: read-out: Activity
Rattus norvegicus [17] = assay: Antihypertensive activity in Wistar rat assessed as normalization of L-NAME-induced aorta thickness at 10 mg/kg/day, po for 4 weeks; format: functional, organism-based; how it was run: as §3
[18] = Antioxidant activity assessed as inhibition of oxidation of chromogen (ABTS) measured per mmol/L of product by total antioxidant assay; format: functional
How it was run: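 Total antioxidant status kit: inhibition of ABTS oxidation by metmyoglobin and hydrogen peroxide, followed at 600 nm absorbance; antioxidant ability proportional to absorbance reduction, expressed as mM. Compounds tested at 1 mmol/L.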

Rattus norvegicus [19] = assay: Antihypertensive activity in L-NAME-induced Wistar rat assessed as decrease in blood Na+ level at 28 mg/kg/day, po for last 4 weeks measured after 8 weeks; format: functional; how it was run: as §1
Rattus norvegicus [20] = assay: Antihypertensive activity in Wistar rat assessed as normalization of L-NAME-induced HNE-lysine accumulation in vessel walls at 28 mg/kg/day, po for 4 weeks in presence of losartan; format: functional, organism-based; how it was run: as §4
Rattus norvegicus [21] = assay: Antihypertensive activity in L-NAME-induced Wistar rat assessed as decrease in blood AST level at 28 mg/kg/day, po for last 4 weeks measured after 8 weeks; format: functional; how it was run: as §1
Rattus norvegicus [22] = assay: Antihypertensive activity in L-NAME-induced Wistar rat assessed as decrease in blood calcium level at 28 mg/kg/day, po for last 4 weeks measured after 8 weeks; format: functional; how it was run: as §1
Rattus norvegicus [23] = assay: Plasma concentration in po dosed Wistar rat assessed as losartan level after 4 weeks; format: ADME, organism-based; details: in vivo, 672 h; how it was run: as §2
VSMC = assay: Displacement of [125I]angiotensin II from angiotensin 2 receptor in Wistar rat VSMC cells by gamma-counter; format: cell-based; design: concentration or dose not given beside the values
How it was run: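 Rat aortic VSMC (collagenase-derived primary cultures, passages 3-5) resuspended in Tris-glucose-NaCl buffer pH 7.4 at 0.5 μg/μL protein; 125 μg protein incubated 45 min with 0.15 nM 125I-angiotensin II plus compound. Bound separated by centrifugation, pellet washed with cold 0.15 M NaCl, gamma counted; nonspecific binding with 10^-4 M angiotensin II.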

Rattus norvegicus [24] = assay: Antihypertensive activity in Wistar rat assessed as normalization of L-NAME-induced heart weight at 28 mg/kg/day, po for 4 weeks in presence of L-NAME; format: functional, organism-based; how it was run: as §3

In the case of `CCCCc1nc(Cl)c(COC(=O)CCc2ccc(O)c(O)c2)n1Cc1ccc(-c2ccccc2-c2nnn[nH]2)cc1`, the Activity (Rattus norvegicus [1]) is reported as 52 mg/dL, the Activity (Rattus norvegicus [2]) is reported as 4.5 g/dL and the Activity (Rattus norvegicus [3]) is reported as 0.42 mg/dL. For the same compound, the concentration (Rattus norvegicus [4]) was 0.013 µM, the Activity (Rattus norvegicus [5]) was 561 IU/L and the Activity (Rattus norvegicus [6]) was “Active”. For the same compound, the Activity (Rattus norvegicus [7]) was “Active”, the Activity (Rattus norvegicus [8]) was 24 mg/dL and the Activity (Rattus norvegicus [9]) was “Active”. The Activity (Rattus norvegicus [10]) was “Active”, the Activity (Rattus norvegicus [11]) was 52 mg/dL and the Activity (Rattus norvegicus [12]) was 4.6 mmol/L. For the same compound, the Activity (Rattus norvegicus [13]) was 24 IU/L, the Activity (Rattus norvegicus [14]) was 154 mg/dL and the concentration (Rattus norvegicus [15]) was 0.171 µM. For the same compound, the remaining at 48 h [16] was 95.9%, the Activity (Rattus norvegicus [17]) was “inactive” and the Activity [18] was 0.31 mmol/L. For the same compound, the Activity (Rattus norvegicus [19]) was 151 mmol/L, the Activity (Rattus norvegicus [20]) was “Active” and the Activity (Rattus norvegicus [21]) was 83 IU/L. For the same compound, the Activity (Rattus norvegicus [22]) was 8.6 mg/dL, the concentration (Rattus norvegicus [23]) was 0.008 µM and the Activity (VSMC) was 59%. For the same compound, the Activity (Rattus norvegicus [24]) was “Active”.
For `CCCCc1ncc(COC(=O)c2cc(OC)c(O)c(OC)c2)n1Cc1ccc(-c2ccccc2-c2nnn[nH]2)cc1`, the Activity [18] was 0.31 mmol/L and the Activity (VSMC) was 66%.

Source: ChEMBL document CHEMBL1156133, “Losartan-antioxidant hybrids: novel molecules for the prevention of hypertension-induced cardiovascular damage” (J Med Chem, 2009)
